Calls of active or inactive are those of the source. The calls are words filed in the database; no cut-off is given here.
Columns and labels:
[1] = In vitro inhibitory activity against platelet phosphodiesterase (PDE)
How it was run: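 Human platelet cAMP PDE in 10 mM Tris-HCl pH 7.7, 10 mM MgSO4, 1 µM […]. Compounds dissolved in DMSO, held 10 min in medium before enzyme addition, then 10 min at 30 °C. Five inhibitor concentrations run in triplicate; IC50 read graphically from mean curves.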

[2] = species: Homo sapiens; assay: Inhibition of platelet aggregation; type: functional
[3] = tested on: Canis familiaris; assay: In vivo inotropic activity in canine model by intravenous administration of 0.316 mg/kg efficacious dose; type: functional, Canis lupus familiaris
[4] = tested on: Canis familiaris; assay: In vivo inotropic activity in canine model by intraduodenal administration of 3.16 mg/kg efficacious dose; type: functional, Canis lupus familiaris
[5] = tested on: Canis familiaris; assay: In vivo inotropic activity in canine model by intravenous administration 1.0 mg/kg efficacious dose; type: functional, Canis lupus familiaris
[6] = tested on: Canis familiaris; assay: In vivo inotropic activity in canine model by intravenous administration (Inactive); type: functional, organism-based; conditions: Canis lupus familiaris
[7] = tested on: Canis familiaris; assay: In vivo inotropic activity in canine model by intraduodenal administration (Inactive); type: functional, organism-based; conditions: Canis lupus familiaris
[8] = tested on: Canis familiaris; assay: Pharmacokinetic parameter AUC was determined in dog after oral administration of 17b; type: ADME, organism-based, Canis lupus familiaris; conditions: in vivo
How it was run: (§1)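 Six fasted conscious female dogs (9.4–10.5 kg) were each given one oral hard-gelatin capsule, dose equivalent to 15 mg parent drug, with 1 week between doses. Jugular blood was sampled at 0–24 h. Plasma parent drug was measured by HPLC after SCX/C-18 extraction (C-8, 280 nm, limit 5 ng/mL). AUC0–24 h was calculated by trapezoidal rule; values are mean ± SD.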

[9] = tested on: Canis familiaris; assay: In vivo inotropic activity in canine model by intravenous administration of 0.10 mg/kg efficacious dose; type: functional, Canis lupus familiaris; conditions: dose 0.1 mg/kg
[10] = tested on: Canis familiaris; assay: Pharmacokinetic parameter AUC was determined in dog after oral administration of 2b; type: ADME, organism-based, Canis lupus familiaris; conditions: in vivo; how it was run: as §1
[11] = tested on: Canis familiaris; assay: In vivo inotropic activity in canine model by intraduodenal administration of 0.316 mg/kg efficacious dose; type: functional, Canis lupus familiaris
[12] = tested on: Canis familiaris; assay: In vivo inotropic activity in canine model by intraduodenal administration of 1.0 mg/kg efficacious dose; type: functional, Canis lupus familiaris

| SMILES | IC50 [1] [nM] | IC50 [2] [nM] | Max CF response [3] [%] | Max CF response [4] [%] | further results |
| --- | --- | --- | --- | --- | --- |
| CN(C(=O)CCCOc1ccc2c(c1)CN(CC(N)=O)C(=O)N2)C1CCCCC1 | 18500 |  |  |  |  |
| Br.CC(OC(=O)CN1Cc2cc(OCCCC(=O)N(C)C3CCCCC3)ccc2N=C1N)c1ccccc1 (stereo not given) | 8 | 150 | 61 | 64 |  |
| Br.CN(C(=O)CCCOc1ccc2c(c1)CN(CC(=O)Nc1ccccc1)C(N)=N2)C1CCCCC1 | 100 | 5400 | 64 | 37 |  |
| CN(C(=O)CCCOc1ccc(N)c(CN2CC(=O)NC2=O)c1)C1CCCCC1 | 3400 |  |  |  |  |
| CCOC(=O)CN1Cc2cc(OCCCC(=O)N(C)C3CCCCC3)ccc2N=C1NC(C)=O | 3100 | 100000 |  | 58 | Max CF response [5]: 58% |
| Br.CCOC(=O)CN1Cc2cc(OCCCC(=O)N(C)C3CCCCC3)ccc2N=C1N | 9.3 |  | 75 | 62 |  |
| Br.CN(C(=O)CCCOc1ccc2c(c1)CN(CC(=O)O)C(N)=N2)C1CCCCC1 | 60 |  |  |  | Max CF response [6]: inactive; Max CF response [7]: inactive |
| CN(C(=O)CCCOc1ccc2c(c1)CN1CC(=O)N(COC(=O)C(C)(C)C)C1=N2)C1CCCCC1 | 150 |  |  |  |  |
| Br.CN(C(=O)CCCOc1ccc2c(c1)CN(CC(=O)OCC(C)(C)C)C(N)=N2)C1CCCCC1 | 35 |  |  |  |  |
| CN(C(=O)CCCOc1ccc2c(c1)CN1CC(=O)NC1=N2)C1CCCCC1 [LIXAZINONE] | 6 | 50 |  |  | AUC [8]: 268 ng·h/mL; Max CF response [9]: 71%; AUC [10]: 257 ng·h/mL; Max CF response [11]: 42% |
| Br.CC(OC(=O)CN1Cc2cc(OCCCC(=O)N(C)C3CCCCC3)ccc2N=C1N)C(C)(C)C (stereo not given) | 470 | 17000 |  | 62 |  |
| CCOC(=O)C(CCOc1ccc2c(c1)CN1CC(=O)NC1=N2)C(=O)N(C)C1CCCCC1 (stereo not given) | 6.1 |  | 50 |  | Max CF response [12]: 50% |
| Br.CN(C(=O)CCCOc1ccc2c(c1)CN(CC(=O)OC1CCCCC1)C(N)=N2)C1CCCCC1 | 52 | 1200 |  | 45 |  |
| Br.CN(C(=O)CCCOc1ccc2c(c1)CN(CC(N)=O)C(N)=N2)C1CCCCC1 | 120 | 4200 | 37 | 37 |  |
| Br.CN(C(=O)CCCOc1ccc2c(c1)CN(CC(=O)N1CCCCC1)C(N)=N2)C1CCCCC1 | 10 |  |  |  |  |
| Br.CC(C)OC(=O)CN1Cc2cc(OCCCC(=O)N(C)C3CCCCC3)ccc2N=C1N | 63 | 3400 | 40 | 31 |  |
| Br.CN(C(=O)CCCOc1ccc2c(c1)CN(CC(=O)N1CCOCC1)C(N)=N2)C1CCCCC1 | 52 | 700 | 71 | 70 |  |
| Br.CN(C(=O)CCCOc1ccc2c(c1)CN(CC(=O)OC(C)(C)C)C(N)=N2)C1CCCCC1 | 430 | 4300 |  |  | Max CF response [6]: inactive; Max CF response [7]: inactive |
| CN(C(=O)C(CCOc1ccc2c(c1)CN1CC(=O)NC1=N2)C(=O)O)C1CCCCC1 (stereo not given) | 5 |  | 58 |  | Max CF response [12]: 20% |
| CN(C(=O)CCCOc1ccc2c(c1)CN1CC(=O)N(CN3CCOCC3)C1=N2)C1CCCCC1 | 16 |  |  |  | Max CF response [9]: 65%; Max CF response [11]: 25% |

— ChEMBL document CHEMBL1124005, “Inhibitors of cyclic AMP phosphodiesterase. 4. Synthesis and evaluation of potential prodrugs of lixazinone (N-cyclohexyl-N-methyl-4-[(1,2,3,5-tetrahydro-2- oxoimidazo[2,1-b]quinazolin-7-yl)-oxy]butyramide, RS-82856)” (J Med Chem, 1988)
